Results on 24 compounds are retold here after ChEMBL document CHEMBL1143077, “Synthesis of 2-[3-(7-Chloro-quinolin-4-ylamino)-alkyl]-1-(substituted phenyl)-2,3,4,9-tetrahydro-1H-beta-carbolines as a new class of antimalarial agents” (2008).

In the assay the test system is Plasmodium falciparum. In words: Antimalarial activity against chloroquine-sensitive Plasmodium falciparum NF54 after 36-40 hrs. It counts as functional. The procedure, abridged:
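Rieckmann microassay: NF-54 kept in RPMI-1640 with 25 mM HEPES, 1% D-glucose, 0.23% sodium bicarbonate, 10% heat-inactivated human serum. Ring stage obtained by 5% D-sorbitol synchronization; ~1% parasitemia, 3% haematocrit. Compound 0.25–50 µg/ml, duplicate wells, 37 °C in candle jar. Giemsa smears scored microscopically; MIC taken as lowest concentration blocking full maturation to schizonts.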

Values after ≈ are worked out from the molar mass of the structure shown.

`COC(=O)[C@H]1Cc2c([nH]c3ccccc23)[C@@H](c2ccc(C(C)C)cc2)N1CCNc1ccnc2cc(Cl)ccc12` came in with a minimal inhibitory concentration (MIC) of 18.1 µM (≈ 10 µg/mL).

The compound `COC(=O)[C@H]1Cc2c([nH]c3ccccc23)[C@H](c2ccc(C)cc2)N1CCCNc1ccnc2cc(Cl)ccc12` showed an MIC of 0.46 µM (≈ 0.248 µg/mL).

`COC(=O)[C@@H]1Cc2c([nH]c3ccccc23)[C@H](c2ccc(Cl)cc2)N1CCCNc1ccnc2cc(Cl)ccc12` yielded an MIC of 3.58 µM (≈ 2 µg/mL).

The compound `CCN(CC)CCCC(C)Nc1ccnc2cc(Cl)ccc12` (centres undefined) [CHLOROQUINE] showed an MIC of 0.391 µM (≈ 0.125 µg/mL).

Compound `COC(=O)[C@@H]1Cc2c([nH]c3ccccc23)[C@@H](c2ccc(OC)cc2)N1CCCNc1ccnc2cc(Cl)ccc12` returned a minimum inhibitory concentration (MIC) of 3.61 µM (≈ 2 µg/mL).

As to `COC(=O)[C@H]1Cc2c([nH]c3ccccc23)[C@@H](c2ccc(OC)cc2)N1CCCNc1ccnc2cc(Cl)ccc12`, the minimum inhibitory concentration (MIC) amounted to 3.61 µM (≈ 2 µg/mL).

Turning to `COC(=O)[C@H]1Cc2c([nH]c3ccccc23)[C@H](c2ccc(Br)cc2)N1CCCNc1ccnc2cc(Cl)ccc12`, the minimal inhibitory concentration (MIC) stood at 16.6 µM (≈ 10 µg/mL).

Compound `COC(=O)[C@H]1Cc2c([nH]c3ccccc23)[C@@H](c2ccc(C(C)C)cc2)N1CCCNc1ccnc2cc(Cl)ccc12` had a minimal inhibitory concentration (MIC) of 0.22 µM (≈ 0.125 µg/mL).

`COC(=O)[C@H]1Cc2c([nH]c3ccccc23)[C@H](c2cc(OC)c(OC)c(OC)c2)N1CCCNc1ccnc2cc(Cl)ccc12` displayed an MIC of 16.3 µM (≈ 10 µg/mL).

Compound `COC(=O)[C@H]1Cc2c([nH]c3ccccc23)[C@H](c2ccc(C(C)C)cc2)N1CCNc1ccnc2cc(Cl)ccc12` registered an MIC of 18.1 µM (≈ 10 µg/mL).

For `COC(=O)[C@H]1Cc2c([nH]c3ccccc23)[C@H](c2ccc(SC)cc2)N1CCCNc1ccnc2cc(Cl)ccc12`, 17.5 µM (≈ 10 µg/mL) was the least that counted as inhibitory (MIC).

As for `COC(=O)[C@H]1Cc2c([nH]c3ccccc23)[C@H](c2ccc(Cl)cc2)N1CCCNc1ccnc2cc(Cl)ccc12`, the MIC is 1.79 µM (≈ 1 µg/mL).

The compound `COC(=O)[C@@H]1Cc2c([nH]c3ccccc23)[C@H](c2ccc(SC)cc2)N1CCCNc1ccnc2cc(Cl)ccc12` returned an MIC of 17.5 µM (≈ 10 µg/mL).

In turn, `COC(=O)[C@H]1Cc2c([nH]c3ccccc23)[C@H](c2ccc(C(C)C)cc2)N1CCCNc1ccnc2cc(Cl)ccc12` registered an MIC of 0.22 µM (≈ 0.125 µg/mL).

Regarding `COC(=O)[C@@H]1Cc2c([nH]c3ccccc23)[C@H](c2ccc(C(C)C)cc2)N1CCNc1ccnc2cc(Cl)ccc12`, the minimal inhibitory concentration (MIC) worked out at 18.1 µM (≈ 10 µg/mL).

`CCc1ccc([C@@H]2c3[nH]c4ccccc4c3C[C@H](C(=O)OC)N2CCCNc2ccnc3cc(Cl)ccc23)cc1` displayed an MIC of 0.11 µM (≈ 0.0608 µg/mL).

The compound `COC(=O)[C@@H]1Cc2c([nH]c3ccccc23)[C@H](c2ccc(C(C)C)cc2)N1CCCNc1ccnc2cc(Cl)ccc12` came in with an MIC of 0.22 µM (≈ 0.125 µg/mL).

Turning to `COC(=O)[C@@H]1Cc2c([nH]c3ccccc23)[C@H](c2cc(OC)c(OC)c(OC)c2)N1CCCNc1ccnc2cc(Cl)ccc12`, 16.3 µM (≈ 10 µg/mL) was the least that counted as inhibitory (MIC).

Consider `COC(=O)[C@H]1Cc2c([nH]c3ccccc23)[C@H](c2ccc(OC)cc2)N1CCCNc1ccnc2cc(Cl)ccc12`, for which the minimal inhibitory concentration (MIC) was 18.1 µM (≈ 10 µg/mL).

For `COC(=O)[C@@H]1Cc2c([nH]c3ccccc23)[C@@H](c2ccc(C(C)C)cc2)N1CCCNc1ccnc2cc(Cl)ccc12`, inhibition of growth (MIC) required 0.05 µM (≈ 0.0284 µg/mL).

Consider `COC(=O)[C@@H]1Cc2c([nH]c3ccccc23)[C@@H](c2ccc(C(C)C)cc2)N1CCNc1ccnc2cc(Cl)ccc12`, for which the MIC came out at 18.1 µM (≈ 10 µg/mL).

`COC(=O)[C@@H]1Cc2c([nH]c3ccccc23)[C@@H](c2ccc(C)cc2)N1CCCNc1ccnc2cc(Cl)ccc12`: inhibition of growth (MIC) required 0.06 µM (≈ 0.0323 µg/mL).

As for `COC(=O)[C@@H]1Cc2c([nH]c3ccccc23)[C@H](c2ccc(OC)cc2)N1CCCNc1ccnc2cc(Cl)ccc12`, the minimum inhibitory concentration (MIC) is 3.61 µM (≈ 2 µg/mL).

In the case of `COC(=O)[C@H]1Cc2c([nH]c3ccccc23)[C@H](c2ccc(C)cc2)N1CCNc1ccnc2cc(Cl)ccc12`, 19.1 µM (≈ 10 µg/mL) was the least that counted as inhibitory (MIC).

Broadly, the MIC is the smallest concentration in the dilution series that meets the test's criterion for growth inhibition. A high value points to weaker potency.
